Experimental data from ChEMBL document CHEMBL4400576, “Identification of Pyrazolo[1,5-a]pyridine-3-carboxamide Diaryl Derivatives as Drug Resistant Antituberculosis Agents” (ACS Med Chem Lett, 2019).
Values after ≈ are worked out from the molar mass of the structure shown.

Tests used:
[1] = Selectivity index, ratio of IC50 for African green monkey Vero cells to MIC>=90 for Mycobacterium tuberculosis H37Rv; type: toxicity; details: read-out: Selectivity Index
In short: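 SI is Vero cell IC50 divided by MABA MIC against H37Rv, with MIC tested at 0.002 to 0.5 μg/mL.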

Vero = assay: Cytotoxicity against African green monkey Vero cells measured after 72 hrs by CellTiter 96 aqueous non-radioactive cell proliferation assay; type: cell-based; details: Chlorocebus sabaeus
In short: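 Vero cells were exposed to compound, and cytotoxicity was reported as IC50 in µg/mL.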

[2] = tested on: Mycobacterium tuberculosis; assay: Antibacterial activity against Mycobacterium tuberculosis H37Rv after 7 days by microplate alamar blue assay; type: functional; details: 168 h
In short: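 MIC against H37Rv by MABA. Primary screen run at 0.02 to 5 μg/mL. Compounds retested at 0.002 to 0.5 μg/mL.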

[3] = AUC (0 to infinity) in Sprague-Dawley rat at 2.5 mg/kg, iv by LC-MS/MS analysis; type: ADME, organism-based; set-up: dose 2.5 mg/kg, route intravenous, time infinity; details: in vivo
In short: (§1)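 Rats received a single dose of compound, either intravenously at 2.5 mg/kg or orally at 10 mg/kg, in separate arms. Plasma parameters were AUC0-∞ (h*µg/L), Cmax (µg/L), Tmax, T1/2 and MRT (h). Oral bioavailability F (%) was derived from the oral and intravenous arms.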

[4] = Cmax in Sprague-Dawley rat at 2.5 mg/kg, iv by LC-MS/MS analysis; type: ADME, organism-based; set-up: dose 2.5 mg/kg, route intravenous; details: in vivo; in short: as §1
[5] = Half life in Sprague-Dawley rat at 2.5 mg/kg, iv by LC-MS/MS analysis; type: ADME, organism-based; details: in vivo; in short: as §1
[6] = MRT (0 to infinity) in Sprague-Dawley rat at 2.5 mg/kg, iv by LC-MS/MS analysis; type: ADME, organism-based; details: in vivo; in short: as §1
[7] = Tmax in Sprague-Dawley rat at 10 mg/kg, po by LC-MS/MS analysis; type: ADME, organism-based; details: in vivo; in short: as §1
[8] = MRT (0 to infinity) in Sprague-Dawley rat at 10 mg/kg, po by LC-MS/MS analysis; type: ADME, organism-based; details: in vivo; in short: as §1
[9] = Oral bioavailability in Sprague-Dawley rat at 10 mg/kg by LC-MS/MS analysis; type: ADME, organism-based; details: in vivo; in short: as §1
[10] = Tmax in Sprague-Dawley rat at 2.5 mg/kg, iv by LC-MS/MS analysis; type: ADME, organism-based; details: in vivo; in short: as §1
[11] = AUC (0 to infinity) in Sprague-Dawley rat at 10 mg/kg, po by LC-MS/MS analysis; type: ADME, organism-based; set-up: dose 10 mg/kg, route oral, time infinity; details: in vivo; in short: as §1
[12] = Half life in Sprague-Dawley rat at 10 mg/kg, po by LC-MS/MS analysis; type: ADME, organism-based; details: in vivo; in short: as §1
[13] = Cmax in Sprague-Dawley rat at 10 mg/kg, po by LC-MS/MS analysis; type: ADME, organism-based; set-up: dose 10 mg/kg, route oral; details: in vivo; in short: as §1

Structure (SMILES) | selectivity ratio [1] | IC50 (Vero) [µg/mL] | MIC90 [2] [µg/mL] | also measured
COc1ccn2nc(C)c(C(=O)NCc3ccc(-c4ccc(OC(F)(F)F)cc4)c(OC)c3)c2c1 | 1680 | 11.8 (≈ 24.3 µM) | – | –
COc1ccn2nc(C)c(C(=O)NCc3ncc(-c4ccc(OC(F)(F)F)cc4)o3)c2c1 | – | – | 1.96 (≈ 4.39 µM) | –
COc1ccn2nc(C)c(C(=O)NCc3ccc(-c4ccc(OC(F)(F)F)cc4)c(C)c3)c2c1 | 242 | 3.15 (≈ 6.71 µM) | – | –
COc1ccn2nc(C)c(C(=O)NCc3ccc(-c4ccc(OC(F)(F)F)cc4)c(F)c3)c2c1 | > 25000 | > 50 | – | –
COc1ccn2nc(C)c(C(=O)NCc3cn(-c4ccc(OC(F)(F)F)cc4)nn3)c2c1 | – | – | > 5 | –
COc1ccn2nc(C)c(C(=O)NCc3ccc(-c4ccc(OC(F)(F)F)cc4)cc3C(F)(F)F)c2c1 | – | – | > 5 | –
COc1nc2ccc(Br)cc2cc1[C@@H](c1ccccc1)[C@@](O)(CCN(C)C)c1cccc2ccccc12 [BEDAQUILINE] | > 500 | > 10 | 0.02 to 0.03 (≈ 0.036 to 0.054 µM) | –
COc1ccn2nc(C)c(C(=O)NCc3nnc(-c4ccc(OC(F)(F)F)cc4)o3)c2c1 | – | – | > 5 | –
COc1ccn2nc(C)c(C(=O)NCc3cnc(-c4ccc(OC(F)(F)F)cc4)s3)c2c1 | – | – | 0.53 (≈ 1.15 µM) | –
NNC(=O)c1ccncc1 [ISONIAZID] | – | – | 0.239 to 0.48 (≈ 1.74 to 3.5 µM) | –
COc1ccn2nc(C)c(C(=O)NCc3ccc(-c4ccc(OC(F)(F)F)cc4)c(C(F)(F)F)c3)c2c1 | 402 | 11.6 (≈ 22.2 µM) | – | –
COc1ccn2nc(C)c(C(=O)NCc3ccc(-c4ccc(OC(F)(F)F)cc4)s3)c2c1 | > 25000 | > 50 | – | –
COc1ccn2nc(C)c(C(=O)NCc3ccc(-c4ccc(OC(F)(F)F)cc4)cc3F)c2c1 | > 7140 | > 50 | – | –
COc1ccn2nc(C)c(C(=O)NCc3ccc(-c4ccc(OC(F)(F)F)cc4)nc3)c2c1 | 535 | 28.4 (≈ 62.2 µM) | – | –
COc1ccn2nc(C)c(C(=O)NCc3ncc(-c4ccc(OC(F)(F)F)cc4)[nH]3)c2c1 | – | – | > 5 | –
CC(=O)NC[C@H]1CN(c2ccc(N3CCOCC3)c(F)c2)C(=O)O1 [LINEZOLID] | – | – | 1.25 to 3.27 (≈ 3.72 to 9.69 µM) | –
COc1ccn2nc(C)c(C(=O)NCc3ccc(-c4ccc(OC(F)(F)F)cc4)cc3C)c2c1 | – | – | 0.57 (≈ 1.21 µM) | –
COc1ccn2nc(C)c(C(=O)NCc3ccc(-c4ccc(OC(F)(F)F)cc4)cc3OC)c2c1 | – | – | 0.28 (≈ 0.577 µM) | –
COc1ccn2nc(C)c(C(=O)NCc3ccc(-c4ccc(OC(F)(F)F)cc4)cn3)c2c1 | > 25000 | > 50 | – | AUC(0-inf) [3]: 9000 ng·h/mL; Cmax [4]: 4150 ng/mL; half-life [5]: 3.49 h; MRT inf [6]: 4.02 h; Tmax [7]: 4.67 h; MRT inf [8]: 8.21 h; bioavailability [9]: 41%; Tmax [10]: 4.8 min; AUC(0-inf) [11]: 15600 ng·h/mL; half-life [12]: 5.1 h; Cmax [13]: 1430 ng/mL
CO[C@H]1/C=C/O[C@@]2(C)Oc3c(C)c(O)c4c(O)c(c(/C=N/N5CCN(C)CC5)c(O)c4c3C2=O)NC(=O)/C(C)=C\C=C\[C@H](C)[C@H](O)[C@@H](C)[C@@H](O)[C@@H](C)[C@H](OC(C)=O)[C@@H]1C [RIFAMPIN] | > 12500 | > 100 | – | –
